Drawing on ChEMBL document CHEMBL1765009, “Novel hydrazine molecules as tools to understand the flexibility of vascular adhesion protein-1 ligand-binding site: toward more selective inhibitors” (J Med Chem, 2011), this text covers Ratio IC50 and IC50 for 8 compounds.

Assay [1] in a line: Selectivity ratio, ratio of IC50 for rat liver MAO-A/MAO-B to IC50 for human recombinant VAP-1.
The target of a further assay is T1, Monoamine oxidase (Rattus norvegicus, UniProt P19643+P21396).
T1 sequence (P19643 whole entry): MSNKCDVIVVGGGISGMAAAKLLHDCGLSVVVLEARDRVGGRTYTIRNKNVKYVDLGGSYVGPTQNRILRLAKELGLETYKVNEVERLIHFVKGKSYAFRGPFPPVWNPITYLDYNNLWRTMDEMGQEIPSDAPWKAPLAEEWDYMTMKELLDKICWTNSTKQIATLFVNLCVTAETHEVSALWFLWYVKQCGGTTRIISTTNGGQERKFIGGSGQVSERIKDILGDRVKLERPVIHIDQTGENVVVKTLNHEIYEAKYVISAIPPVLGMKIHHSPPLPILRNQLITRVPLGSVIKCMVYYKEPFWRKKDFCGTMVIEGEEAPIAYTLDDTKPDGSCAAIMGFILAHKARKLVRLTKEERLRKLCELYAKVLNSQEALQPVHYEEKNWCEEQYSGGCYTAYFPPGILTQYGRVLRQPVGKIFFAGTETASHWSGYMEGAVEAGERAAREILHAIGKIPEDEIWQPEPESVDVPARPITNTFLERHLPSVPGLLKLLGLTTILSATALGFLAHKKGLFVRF
T1 sequence (P21396 whole entry): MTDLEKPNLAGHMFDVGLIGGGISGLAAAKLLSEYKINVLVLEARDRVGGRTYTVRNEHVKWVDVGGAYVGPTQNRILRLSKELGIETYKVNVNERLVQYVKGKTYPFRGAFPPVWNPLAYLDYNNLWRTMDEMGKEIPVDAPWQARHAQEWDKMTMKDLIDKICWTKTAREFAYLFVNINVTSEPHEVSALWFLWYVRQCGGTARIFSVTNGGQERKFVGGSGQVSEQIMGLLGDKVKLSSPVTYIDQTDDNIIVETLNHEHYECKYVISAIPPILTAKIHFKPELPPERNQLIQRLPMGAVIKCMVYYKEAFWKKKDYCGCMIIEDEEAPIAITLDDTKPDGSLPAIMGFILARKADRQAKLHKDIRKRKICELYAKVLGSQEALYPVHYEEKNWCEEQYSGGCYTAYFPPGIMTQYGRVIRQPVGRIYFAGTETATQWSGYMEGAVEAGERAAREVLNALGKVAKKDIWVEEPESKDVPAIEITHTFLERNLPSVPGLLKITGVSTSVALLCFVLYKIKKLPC
Description: Inhibition of rat liver MAO-A/MAO-B after 30 mins by coupled colorimetric method. The gist of the method:
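Enzyme source: mitochondrial fraction from rat liver (MAO A plus MAO B), homogenized in 0.1 M phosphate pH 7.4 and isolated by differential centrifugation. Coupled HRP/4-aminoantipyrine colorimetric assay with 1 mM vanillic acid as chromogen. Inhibitor (1 nM–50 µM) was preincubated 30 min at 37 °C, then tyramine added (0.5 mM final), 1 h at 37 °C, A490 read. IC50 given as mean ± SEM of 2–4 experiments.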

Assay [2] addresses T2, Amine oxidase [copper-containing] 3 (Homo sapiens, UniProt Q16853).
T2 sequence (Q16853 whole entry): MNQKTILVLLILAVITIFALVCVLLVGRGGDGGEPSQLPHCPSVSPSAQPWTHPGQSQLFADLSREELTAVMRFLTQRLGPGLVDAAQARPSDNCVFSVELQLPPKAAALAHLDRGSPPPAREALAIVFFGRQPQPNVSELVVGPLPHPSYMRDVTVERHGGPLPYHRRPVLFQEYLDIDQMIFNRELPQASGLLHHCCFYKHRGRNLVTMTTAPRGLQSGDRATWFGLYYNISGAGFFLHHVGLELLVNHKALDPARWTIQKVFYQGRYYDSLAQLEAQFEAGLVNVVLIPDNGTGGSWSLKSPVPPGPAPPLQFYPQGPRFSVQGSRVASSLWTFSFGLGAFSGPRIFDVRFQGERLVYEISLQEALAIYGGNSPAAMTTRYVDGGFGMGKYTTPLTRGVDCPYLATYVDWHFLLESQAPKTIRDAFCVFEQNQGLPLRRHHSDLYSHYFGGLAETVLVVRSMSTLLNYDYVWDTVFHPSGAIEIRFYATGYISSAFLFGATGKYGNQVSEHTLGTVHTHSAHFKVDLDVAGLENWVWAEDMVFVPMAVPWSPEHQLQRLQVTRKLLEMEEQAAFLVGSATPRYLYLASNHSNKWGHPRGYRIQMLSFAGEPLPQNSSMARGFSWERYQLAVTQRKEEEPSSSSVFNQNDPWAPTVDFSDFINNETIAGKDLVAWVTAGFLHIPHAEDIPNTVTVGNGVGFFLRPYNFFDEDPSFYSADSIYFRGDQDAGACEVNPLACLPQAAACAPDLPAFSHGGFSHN
As to the kind of experiment: Inhibition of human recombinant VAP-1 expressed in CHO cells after 30 mins by coupled colorimetric method. Type of assay: cell-based. The method, boiled down:
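Enzyme source: clarified lysate of CHO cells stably transfected with full-length human VAP-1 cDNA. The lysate was made in 150 mM NaCl, 10 mM Tris pH 7.2, 1.5 mM MgCl2 and 1% NP40 at 4 °C overnight. Reaction started with 1 mM benzylamine, 1 h at 37 °C, A490 read. IC50 given as mean ± SEM of 2–4 experiments.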

pIC50: −log10 of the molar value.

What is called IC50 is the midpoint of a concentration-inhibition curve. A high value points to weaker potency. As usually defined, the pIC50 is the negative decadic logarithm of the IC50, by convention in mol/L. For `NNC[C@H](O)c1ccccc1`, the Ratio IC50 in assay [1] came to 250. On Monoamine oxidase, this compound returned an IC50 of 9900 nM. Besides, the pIC50 in assay [2] was 7.40.
The corresponding values for `CN(N)[C@H](c1ccccc1)[C@@H](O)c1ccccc1` are 320, 105000 nM and 6.48.
On to `CN(N)[C@H](c1ccccc1)[C@H](O)c1ccccc1`, for which the Ratio IC50 in assay [1] stood at 90. At Monoamine oxidase, the IC50 worked out at 99000 nM. The negative logarithm of the IC50 (pIC50) in assay [2] was 5.97.
The corresponding values for `NNC[C@@H](O)c1ccccc1` are 65, 9800 nM and 6.82.
On to `CN(N)[C@@H](c1ccccc1)[C@H](O)c1ccccc1`, for which the Ratio IC50 in assay [1] came out at 250. The IC50 on Monoamine oxidase is 70000 nM. Further, in assay [2], the negative logarithm of the IC50 (pIC50) is 6.55.
For `NN[C@@H](c1ccccc1)[C@H](O)c1ccccc1` (relative stereo) the same measures were 0.7, 34000 nM and 4.30.
For `CCCC(NN)C(O)c1ccccc1` (mixture of isomers) the same measures were 9, 11000 nM and 5.92.
For `CN(N)[C@@H](c1ccccc1)[C@@H](O)c1ccccc1` the same measures were 72, 85000 nM and 5.93.
